From ChEMBL document CHEMBL3856239, “Synthesis and Antiobesity Properties of 6-(4-Chlorophenyl)-3-(4-((3,3-difluoro-1-hydroxycyclobutyl)methoxy)-3-methoxyphenyl)thieno[3,2-d]pyrimidin-4(3H)-one (BMS-814580): A Highly Efficacious Melanin Concentrating Hormone Receptor 1 (MCHR1) Inhibitor” (J Med Chem, 2016)

Tests used:
[1] = Displacement of [Phe13,125I]Tyr19]-MCH from human MCHR1 E4Q/A5T double mutant expressed in HEK293 cells by TopCount scintillation counting method; assay type: cell-based
[2] = Metabolic stability in human liver microsomes assessed as compound remaining at 3 uM measured after 10 min; assay type: ADME; conditions: read-out: Stability
Procedure, shortened: (§1)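 Test compound at 3.0 µM incubated with liver microsomes for 10 minutes; read-out is percent of parent remaining.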

[3] = Metabolic stability in rat liver microsomes assessed as compound remaining at 3 uM measured after 10 min; assay type: ADME; conditions: read-out: Stability; procedure, shortened: as §1
[4] = Solubility of the compound in phosphate buffer at pH 6.4; assay type: physicochemical
Procedure, shortened: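 Solubility of parent compounds and prodrugs measured in 50 mM phosphate buffer, pH 6.4.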

[5] = Lipophilicity, log P of the compound at pH 7 by HPLC analysis; assay type: physicochemical; conditions: buffer
Procedure, shortened: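 LogP determined by HPLC at pH 7.0.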

[6] = Protein binding in Sprague-Dawley rat plasma at 10 mg/kg, po qd for 4 days; assay type: ADME, organism-based; conditions: read-out: PPB
Rattus norvegicus [7] = experiment: Antiobesity activity in DIO Sprague-Dawley rat model assessed as reduction in body weight at 10 mg/kg, po qd for 28 days relative to vehicle control; assay type: functional; parameters: scale not given: the % may be the effect or the level left
Rattus norvegicus [8] = experiment: Antiobesity activity in DIO Sprague-Dawley rat model assessed as reduction in caloric intake at 10 mg/kg, po qd for 28 days relative to vehicle control; assay type: functional; parameters: scale not given: the % may be the effect or the level left
[9] = AUC in Sprague-Dawley rat at 10 mg/kg, po measured after 8 hrs; assay type: ADME, organism-based; parameters: time < 8 hr, dose 10 mg/kg, route oral; conditions: in vivo
[10] = Drug uptake in Sprague-Dawley rat brain at 10 mg/kg, po measured after 8 hrs; assay type: ADME, organism-based; conditions: read-out: Drug uptake
Procedure, shortened: (§2)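 Sprague-Dawley rats dosed orally once at 10 mg/kg as parent or glycinate prodrug (prodrug dose adjusted to parent), vehicle 0.5% Methocel/0.1% Tween 80/99.4% water; parent compound measured in brain 8 h post dose, n = 2.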

[11] = Plasma concentration in Sprague-Dawley rat at 10 mg/kg, po measured after 8 hrs; assay type: ADME, organism-based
Procedure, shortened: (§3)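 SD rats given 10 mg/kg orally as parent or glycine prodrug (prodrug dose adjusted to parent), in 0.5% Methocel/0.1% Tween 80/99.4% water. Plasma and brain levels of parent measured 8 h post dose, n = 2; 0–8 h plasma AUC also determined.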

[12] = Metabolic stability in mouse liver microsomes assessed as compound remaining at 3 uM measured after 10 min; assay type: ADME; conditions: read-out: Stability; procedure, shortened: as §1
[13] = Protein binding in rat plasma assessed as unbound fraction; assay type: ADME, cell-free
Procedure, shortened: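 Plasma protein binding reported as % free drug in rat, DIO rat, dog, cynomolgus monkey, rabbit and human plasma.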

[14] = Drug uptake in Sprague-Dawley rat brain assessed as parent compound level at 10 mg/kg, po measured after 8 hrs; assay type: ADME, organism-based; conditions: read-out: Drug uptake; procedure, shortened: as §2
[15] = Plasma concentration in Sprague-Dawley rat assessed as parent compound level at 10 mg/kg, po measured after 8 hrs; assay type: ADME, organism-based; procedure, shortened: as §3
[16] = AUC in Sprague-Dawley rat assessed as parent compound level at 10 mg/kg, po measured after 8 hrs; assay type: ADME, organism-based; parameters: dose 10 mg/kg, time < 8 hr, route oral; conditions: in vivo
Rattus norvegicus [17] = experiment: Antiobesity activity in DIO Sprague-Dawley rat assessed as body weight loss at 10 mg/kg, po qd for 4 days; assay type: functional
Procedure, shortened: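 Sprague-Dawley rats dosed orally once daily for 4 days at 3, 10 and 30 mg/kg (vehicle 0.5% Methocel/0.1% Tween 80/99.4% water), n = 8; body weight change from baseline versus vehicle-treated animals, value given for 10 mg/kg.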

[18] = Drug level in Sprague-Dawley rat brain assessed as 6-(4-chlorophenyl)-3-(4-((3,3-difluoro-1-hydroxycyclobutyl)methoxy)-3-methoxyphenyl)thieno[3,2-d]pyrimidin-4(3H)-one level measured on day 4 post 20 hrs of last dosage; assay type: ADME, tissue-based; conditions: in vivo, read-out: Ct
Procedure, shortened: (§4)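 Sub-chronic study in Sprague-Dawley rats: oral glycinate prodrug at 3, 10 and 30 mg/kg once daily for 4 days, vehicle 0.5% Methocel/0.1% Tween 80/99.4% water; parent compound measured in brain on day 4 at 20 h.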

[19] = Plasma concentration in Sprague-Dawley rat assessed as 6-(4-chlorophenyl)-3-(4-((3,3-difluoro-1-hydroxycyclobutyl)methoxy)-3-methoxyphenyl)thieno[3,2-d]pyrimidin-4(3H)-one level measured on day 4 post 20 hrs of last dosage
Procedure, shortened: (§5)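 SD rats dosed orally once daily for 4 days at 3, 10 and 30 mg/kg, as glycine prodrug in 0.5% Methocel/0.1% Tween 80 vehicle. Parent plasma and brain levels taken on day 4 at 20 h; n = 8. Biliary lesions examined.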

[20] = Ratio of drug level in brain to plasma in Sprague-Dawley rat at 10 mg/kg, po measured after 8 hrs; assay type: ADME, organism-based; conditions: brain and plasma, read-out: BPR; procedure, shortened: as §3
[21] = Drug level in Sprague-Dawley rat brain assessed as 6-(4-chlorophenyl)-3-(4-((3-hydroxyoxetan-3-yl)methoxy)-3-methoxyphenyl)thieno[3,2-d]pyrimidin-4(3H)-one level measured on day 4 post 20 hrs of last dosage; assay type: ADME, tissue-based; conditions: in vivo, read-out: Ct; procedure, shortened: as §4
[22] = Plasma concentration in Sprague-Dawley rat assessed as 6-(4-chlorophenyl)-3-(4-((3-hydroxyoxetan-3-yl)methoxy)-3-methoxyphenyl)thieno[3,2-d]pyrimidin-4(3H)-one level measured on day 4 post 20 hrs of last dosage; procedure, shortened: as §5
Rattus norvegicus [23] = experiment: Toxicity in Sprague-Dawley rat assessed as incidence of biliary lesions at 30 mg/kg, po for 4 days; assay type: organism-based; conditions: in vivo, 96 h; procedure, shortened: as §5
hERG (KCNH2) = hERG (KCNH2) (Homo sapiens, UniProt Q12809); experiment: Inhibition of human ERG at 1 uM by patch clamp assay
Sequence of hERG (KCNH2) (Q12809 whole entry): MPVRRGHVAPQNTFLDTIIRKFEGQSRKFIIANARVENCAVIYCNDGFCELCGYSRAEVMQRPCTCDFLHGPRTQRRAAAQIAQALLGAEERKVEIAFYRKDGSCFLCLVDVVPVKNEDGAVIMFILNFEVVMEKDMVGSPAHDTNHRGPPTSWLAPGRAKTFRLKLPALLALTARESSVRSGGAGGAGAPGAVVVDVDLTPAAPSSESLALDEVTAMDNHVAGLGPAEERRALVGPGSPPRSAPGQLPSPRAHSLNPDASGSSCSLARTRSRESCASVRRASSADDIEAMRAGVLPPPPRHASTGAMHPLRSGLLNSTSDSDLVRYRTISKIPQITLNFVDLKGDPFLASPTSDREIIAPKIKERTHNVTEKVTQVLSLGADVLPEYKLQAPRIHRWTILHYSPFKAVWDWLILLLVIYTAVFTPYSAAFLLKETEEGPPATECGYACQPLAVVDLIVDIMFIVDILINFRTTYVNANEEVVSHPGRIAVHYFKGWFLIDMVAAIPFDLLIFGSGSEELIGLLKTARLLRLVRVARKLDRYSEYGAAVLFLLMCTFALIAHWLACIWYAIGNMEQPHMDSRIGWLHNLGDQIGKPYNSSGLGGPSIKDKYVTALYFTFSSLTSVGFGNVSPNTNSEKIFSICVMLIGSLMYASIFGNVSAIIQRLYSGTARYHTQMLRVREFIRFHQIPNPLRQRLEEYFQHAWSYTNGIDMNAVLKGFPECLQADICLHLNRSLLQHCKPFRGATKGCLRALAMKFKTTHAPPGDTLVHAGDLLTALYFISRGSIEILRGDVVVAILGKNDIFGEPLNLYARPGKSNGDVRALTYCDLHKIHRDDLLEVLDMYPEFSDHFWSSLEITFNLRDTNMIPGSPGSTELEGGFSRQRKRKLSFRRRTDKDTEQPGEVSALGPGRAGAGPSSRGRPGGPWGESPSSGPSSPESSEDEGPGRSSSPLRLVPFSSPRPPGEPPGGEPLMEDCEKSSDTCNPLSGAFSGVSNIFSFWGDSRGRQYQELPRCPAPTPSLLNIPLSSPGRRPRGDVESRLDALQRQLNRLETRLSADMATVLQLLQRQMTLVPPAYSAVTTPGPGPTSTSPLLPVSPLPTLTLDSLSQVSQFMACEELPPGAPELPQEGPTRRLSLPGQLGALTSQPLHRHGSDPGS

| remaining at 10 min, 3 µM [2] | remaining at 10 min, 3 µM [3] | solubility [4] | logP [5] | fraction unbound at 96 h [6] | concentration at 8 h [14] | concentration at 8 h [15] | SMILES | Ki [1] | other results |
| --- | --- | --- | --- | --- | --- | --- | --- | --- | --- |
| 73% | 14% | < 1 µg/mL | 4.7 | < 0.02 | – | – | COc1cc(-n2cnc3cc(-c4ccc(Cl)cc4)sc3c2=O)ccc1OCC1(O)CCCC1 | 11.9 nM | – |
| – | – | – | – | – | – | – | Cc1c(C(=O)NN2CCCCC2)nn(-c2ccc(Cl)cc2Cl)c1-c1ccc(Cl)cc1 [RIMONABANT] | – | Activity (Rattus norvegicus [7]): 8.5%; Activity (Rattus norvegicus [8]): 27% |
| – | 24% | < 1 µg/mL | 4.7 | < 0.02 | – | – | COc1cc(-n2cnc3cc(-c4ccc(Cl)cc4)sc3c2=O)ccc1OCC1(O)CCC1 | 9.8 nM | AUC at 8 h [9]: 0.2 µM·h; concentration at 8 h [10]: < 3 nM; concentration at 8 h [11]: 6 nM |
| 100% | 98% | < 1 µg/mL | 4.5 | – | 7.8 µM | 3530 nM | COc1cc(-n2cnc3cc(-c4ccc(Cl)cc4)sc3c2=O)ccc1OCC(C)(C)O | – | remaining at 10 min, 3 µM [12]: 90%; Fu [13]: 0.8% |
| 87% | 27% | < 1 µg/mL | 4.2 | < 0.02 | – | – | COc1cc(-n2cnc3cc(-c4ccc(Cl)cc4)sc3c2=O)ccc1OCC1(O)CCOCC1 | 11.2 nM | remaining at 10 min, 3 µM [12]: 98%; AUC at 8 h [9]: 0.4 µM·h; concentration at 8 h [10]: < 3 nM; concentration at 8 h [11]: 29 nM |
| – | – | – | – | – | < 0.003 µM | 113 nM | COc1cc(-n2cnc3cc(-c4ccc(Cl)cc4)sc3c2=O)ccc1OCC1(OC(=O)CN)CC1 | – | AUC [16]: 5.9 µM·h |
| – | – | < 1 µg/mL | – | – | 11.3 µM | 4500 nM | COc1cc(-n2cnc3cc(-c4ccc(Cl)cc4)sc3c2=O)ccc1OCC1(OC(=O)CN)CC(F)(F)C1 | – | AUC [16]: 38.1 µM·h; Activity (Rattus norvegicus [17]): 6.4%; concentration [18]: 7.96 µM; concentration [19]: 12.8 µM; Kp at 8 h [20]: 2.5 |
| – | – | – | – | – | 1.13 µM | 1160 nM | COc1cc(-n2cnc3cc(-c4ccc(Cl)cc4)sc3c2=O)ccc1OCC1(OC(=O)CN)COC1 | – | AUC [16]: 34.9 µM·h; Activity (Rattus norvegicus [17]): 0%; concentration [21]: < 3 nM; concentration [22]: 37 nM |
| – | – | < 1 µg/mL | – | – | < 0.003 µM | 15 nM | COc1cc(-n2cnc3cc(-c4ccc(Cl)cc4)sc3c2=O)ccc1OCC1(OC(=O)CN)CCC1 | – | AUC [16]: 1.3 µM·h |
| 100% | 47% | < 1 µg/mL | 3.8 | < 0.02 | – | – | COc1cc(-n2cnc3cc(-c4ccc(Cl)cc4)sc3c2=O)ccc1OCC1(O)COC1 | 8.7 nM | remaining at 10 min, 3 µM [12]: 100%; Activity (Rattus norvegicus [23]): 40% |
| 94% | 61% | < 1 µg/mL | 4.1 | < 0.02 | – | – | COc1cc(-n2cnc3cc(-c4ccc(Cl)cc4)sc3c2=O)ccc1OCC1(O)CC1 | 17.5 nM | remaining at 10 min, 3 µM [12]: 99% |
| – | – | – | – | – | – | – | COc1cc(-n2cnc3cc(-c4ccc(Cl)cc4)sc3c2=O)ccc1OCCN1CCCC1 | 2.9 to 3.8 nM | – |
| – | – | < 1 µg/mL | – | – | – | – | COc1cc(-n2cnc3cc(-c4ccc(Cl)cc4)sc3c2=O)ccc1OCC(C)(C)OP(=O)(O)O | – | – |
| – | – | – | – | – | – | – | COc1cc(-n2cnc3cc(-c4ccc(Cl)cc4)sc3c2=O)ccc1OC[C@@H](C)O | 9.5 nM | inhibition at 1 µM (hERG (KCNH2)): 43.8% |
